The values that follow come from ChEMBL document CHEMBL1121556, “Structure-activity relationships in a series of newly synthesized 1-amino-substituted ellipticine derivatives” (J Med Chem, 1980).

For series [1], the system named is Friend leukemia cells (Mus musculus). The experiment in a line: In vitro concentration required for growth inhibition of murine Friend leukemia cell. Conditions: read-out: ID50 (the source's name).
Series [2] deals with Nucleic Acid. Nature of the series: Apparent association constant towards DNA at concentration of 10e-7/M. The class given is nucleic-acid assay. Particulars: Bos taurus. Put shortly:
(§1)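 Association constants for DNA binding were derived from absorption changes of calf thymus DNA at 6 × 10^-7 M, expressed as mononucleotide concentration. The buffer was 50 mM Tris-HCl, pH 7.4, with 0.1 M NaCl.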

Series [3] has as its system Nucleic Acid. The experiment in a line: B app constant towards DNA. Format: nucleic-acid assay. Conditions: Bos taurus. Put shortly:
as §1

For series [4], the system named is Mus musculus. Nature of the series: In vivo acute toxicity (nonlethal dose) against mice by intravenous administration. The class given is organism-based. Put shortly:
(§2)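 Mice (ICFW, C3H or B6D2 F1; 6-8 weeks; 22-24 g) in five groups of six. Drug dissolved in acidified saline (equimolar acetic acid) and given as a single ip or iv dose of 2, 5, 10, 25 or 50 mg/kg. Mortality observed over 30 days to set the lethal dose (LD100) and the highest nonlethal dose (LD0).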

Series [5] deals with Mus musculus. The experiment in a line: In vivo acute toxicity (nonlethal dose) against mice by intraperitoneal administration. Conditions: ip. The class given is organism-based. Put shortly: as §2
The subject of series [6] is Mus musculus. The experiment in a line: In vivo evaluation for the antitumor activity on L1210 leukemia cells at the dose 15 mg/kg administered intraperitoneally estimated as increase in life span. Format: functional. Conditions: L1210, ip, route intraperitoneal.
The test system of series [7] is Mus musculus. Nature of the series: In vivo acute toxicity (lethal dose) against mice by intravenous administration. The class given is organism-based. Summed up:
as §2

For series [8], the system named is Mus musculus. Nature of the series: In vivo acute toxicity (lethal dose) against mice by intraperitoneal administration. The class given is organism-based. Conditions: ip. Put shortly: as §2
Series [9] concerns Mus musculus. The experiment in a line: In Vivo antitumor activity on grafted tumor friend cells at the dose 20 mg/kg and decrease in intravenous 10 e 6 cells and median survival time. Format: functional. Put shortly:
(§3)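 Friend tumor cells, 10^6, injected iv into syngeneic mice. Mice randomized in groups of 16. Drug dissolved in acidified saline (equimolar acetic acid) and given as a single iv dose 3 days after inoculation. Median survival time recorded. %ILS = (treated median survival − control median survival)/control median survival × 100.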

For series [10], the system named is Mus musculus. The experiment in a line: In vivo evaluation for the antitumor activity on L1210 leukemia cells at the dose 15 mg/kg administered intraperitoneally estimated as Mean survival time. Conditions: route intraperitoneal. Format: functional.
Series [11] concerns Mus musculus. The experiment in a line: In vivo antitumor activity on L1210 leukemia cells at the dose 15 mg/kg administered intraperitoneally estimated as range of deaths. Format: functional. Particulars: route intraperitoneal.
The test system of series [12] is Nucleic Acid. The experiment in a line: Apparent association constant towards DNA at concentration of 10e-7/M. The class given is nucleic-acid assay. Particulars: Bos taurus. Summed up:
as §1

The test system of series [13] is Mus musculus. Nature of the series: In Vivo evaluation for the antitumor activity on grafted tumor friend cells at the dose 20 mg/kg and Increase in the life span was determined. Format: functional. Summed up: as §3
The test system of series [14] is Mus musculus. Nature of the series: In vivo evaluation of antitumor activity on L1210 leukemia cells at the dose 10 mg/kg administered intraperitoneally 1 day after 10 e5 L1210 leukemia cells and Mean survival time. Format: functional. Conditions: route intraperitoneal.
Series [15] has as its system Mus musculus. Nature of the series: In vivo antitumor activity on L1210 leukemia cells at the dose 10 mg/kg administered intraperitoneally 1 day after 10 e5 L1210 leukemia cells and range of deaths. Format: functional. Particulars: route intraperitoneal.
Series [16] has as its system Mus musculus. The experiment in a line: In vivo evaluation of antitumor activity on L1210 leukemia cells at the dose 10 mg/kg administered intraperitoneally 1 day after 10 e5 L1210 leukemia cells and increase in life span. Conditions: L1210, ip, 24 h, route intraperitoneal. The class given is functional.
Series [17] deals with Mus musculus. The experiment in a line: In vivo evaluation of antitumor activity on L1210 leukemia cells at the dose 15 mg/kg administered intraperitoneally 1 day after 10 e5 L1210 leukemia cells and increase in life span. The class given is functional. Particulars: L1210, ip, 24 h, route intraperitoneal.
The subject of series [18] is Mus musculus. The experiment in a line: In vivo evaluation of antitumor activity on L1210 leukemia cells at the dose 15 mg/kg administered intraperitoneally 1 day after 10 e5 L1210 leukemia cells and Mean survival time. Format: functional. Conditions: route intraperitoneal.
For series [19], the system named is Mus musculus. Nature of the series: In vivo antitumor activity on L1210 leukemia cells at the dose 15 mg/kg administered intraperitoneally 1 day after 10 e5 L1210 leukemia cells and range of deaths. The class given is functional. Particulars: route intraperitoneal.

SMILES strings stand for the structures. Starred links: 1 amine or outer side, 2 acyl side, 3 side chain; linkers in the order of their positions; H or OH if unused. Positions of bridges follow the written chain, without caps; N, C: chain ends. Non-standard residues stand in square brackets, D forms with d. Residues, ends and D or L forms follow the SMILES beside them. Chains are numbered I, II in the order given. Actinocin(1to9) = Cc1c2oc3c(C)ccc(C(=O)[*:2])c3nc-2c(C(=O)[*:1])c(N)c1=O; NMeV = CN[C@H](C(=O)O)C(C)C; Sar = CNCC(=O)O

Consider `COc1ccc2[nH]c3c(C)c4ccnc(NCCCCCN)c4cc3c2c1`, for which, in series [1], the IC50 worked out at 500 nM. For the same compound, in series [2], the K app is 4.5e+07 M⁻¹. The Bapp in series [3] turned out to be 0.15.
Regarding `CCN(CC)CCCNc1nccc2c(C)c3[nH]c4ccc(OCc5ccccc5)cc4c3c(C)c12`, the IC50 in series [1] was found to be 1000 nM.
Regarding `CCN(CC)CCCNc1nccc2c(C)c3[nH]c4ccc(OC)cc4c3c(C)c12` [RETELLIPTINE], the IC50 in series [1] is 300 nM. Further, the figures for the LD0 in series [4] and in [5] were 20 mg/kg and 15 mg/kg, respectively. Moreover, the Bapp in [3] was found to be 0.16. Moreover, the ILS at 15 mg/kg in [6] was 134%. For the same compound, the LD100 in series [7] and in [8] was 60 mg/kg each time. Besides, the MST in [9] is 10.6 days; in [10], 25 days. For the same compound, the Range of deaths in [11] was 35 days. In addition, in series [12], the K app amounted to 3.15e+07 M⁻¹. In [13], the ILS at 20 mg/kg stood at 24.7%.
For the compound `COc1ccc2[nH]c3c(C)c4ccnc(Nc5ccc(NS(C)(=O)=O)cc5)c4cc3c2c1`, the IC50 in [1] came to 2000 nM.
Consider `Cc1c2cc[n+](C)cc2c(C)c2c1[nH]c1ccc(O)cc12` [ELLIPTINIUM], for which the IC50 in [1] was found to be 300 nM.
The same measure, in the same setting: to `COc1ccc2[nH]c3c(C)c4ccnc(N5CCCCC5)c4cc3c2c1` belongs 30000 nM; to `Cc1c2oc3c(C)ccc(C(=O)N[C@@H]4C(=O)N[C@H](C(C)C)C(=O)N5CCC[C@H]5C(=O)N(C)CC(=O)N(C)[C@@H](C(C)C)C(=O)O[C@@H]4C)c3nc-2c(C(=O)N[C@@H]2C(=O)N[C@H](C(C)C)C(=O)N3CCC[C@H]3C(=O)N(C)CC(=O)N(C)[C@@H](C(C)C)C(=O)O[C@@H]2C)c(N)c1=O` [DACTINOMYCIN] (I: T[dV]P[Sar][NMeV] / II: T[dV]P[Sar][NMeV]; ester I:1-I:C, II:1-II:C; linker I:N-II:N via Actinocin(1to9)), 1 nM.
Same read-out and setting: with `COc1ccc2[nH]c3c(C)c4cc[n+](C)c(Nc5ccccc5)c4cc3c2c1` the figure was 5000 nM; with `COc1ccc2[nH]c3c(C)c4cc[n+](C)c(N(C)C)c4cc3c2c1`, > 100000 nM.
`COc1ccc2[nH]c3c(C)c4ccnc(NCCCN)c4c(C)c3c2c1` gave an MST in series [14] of 12.2 days. The Range of deaths in series [15] turned out to be 14 days. The IC50 in series [1] is 100 nM. This compound had an ILS at 10 mg/kg in series [16] of 14%. Besides, the LD0 in series [5] is 10 mg/kg. This compound gave an LD100 in [8] of 20 mg/kg.
`COc1ccc2[nH]c3c(C)c4ccnc(NCCCCCCN)c4cc3c2c1`: the IC50 in series [1] is 800 nM. Further, the K app in series [2] came to 3.5e+07 M⁻¹. Moreover, in [3], the Bapp came to 0.11.
Regarding `COc1ccc2[nH]c3c(C)c4ccnc(NCCCN(C)C)c4c(C)c3c2c1`, the IC50 in [1] came to 300 nM. Besides, the LD0 in series [5] was 15 mg/kg. This compound also came in with an ILS at 15 mg/kg in series [17] of 33.3%. The compound further registered an MST in series [18] of 15.3 days. For the same compound, in [8], the LD100 turned out to be 30 mg/kg. The Range of deaths in [19] worked out at 18 days.
`CCN(CCCN)CCCNc1nccc2c(C)c3[nH]c4ccc(OC)cc4c3cc12`: in [1], the IC50 amounted to 200 nM. Moreover, the LD0 in series [5] is 5 mg/kg. The LD100 in series [8] amounted to 15 mg/kg.
